Sampled rows, rich in hits. Any-hit rate of the full collection: about 5.2%.
ALR H2O2 inh: inhibitors of human ALR sulfhydryl oxidase, primary screen, biochemical, H2O2 detection, HRP-luminol luminescence, single point; purified ALR, DTT oxidation; inhibition, % (no concentration beside the values); AID 485317, 2010; FAD-linked sulfhydryl oxidase ALR (Homo sapiens), P55789; hit rate 3.8% among 290,000;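 active means mean replicate inhibition above about 79%, with every replicate also reaching it, limit read from the data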
Target sequence (P55789 whole entry, looked up): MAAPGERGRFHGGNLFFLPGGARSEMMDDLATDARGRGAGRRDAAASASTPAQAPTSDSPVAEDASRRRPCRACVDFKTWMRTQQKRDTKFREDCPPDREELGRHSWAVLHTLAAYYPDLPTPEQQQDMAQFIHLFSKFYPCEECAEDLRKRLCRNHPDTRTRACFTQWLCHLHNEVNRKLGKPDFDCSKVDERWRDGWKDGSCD
EBNA-1 inh: EBNA-1 DNA-binding inhibitors, primary screen, biochemical, fluorescence polarization; AID 1950, 2009; hit rate 0.34% among 300,000; inhibition, % at 14.8 µM; in the data active means inhibition above about 28%
NS3 helicase inh: inhibitors of HCV NS3 helicase, primary screen, biochemical, Cy5 molecular beacon fluorescence. Hepatitis C virus NS3 helicase. NS3 helicase DNA unwinding. inhibition, % at 10.9 µM. hit rate 0.56% among 290,000. AID 1800, 2009;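 active means inhibition above the mean of all tested compounds plus 3 SD, set per campaign, cut at about 35% in these data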
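Control set: DMSO versus 110 µM thioflavine S; Material: NS3 helicase fragment of HCV; Measured by: Cy5 fluorescence at 0 and 60 min, beacon hairpin quenching; Read-out basis: percent inhibition from t60/t0 fluorescence ratio; Times: reaction time 60 min, 25 °C; Repeats: single replicate; Compound dosing: single dose, 10.9 µM nominal final, DMSO 0.8% final.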
M18AAP inhibitor: PfM18AAP inhibitors, malaria aminopeptidase, primary screen, biochemical, QFRET, recombinant enzyme | hit rate 1.2% among 290,000 | AID 1822, 2009 | M18 aspartyl aminopeptidase (Plasmodium falciparum 3D7) | inhibition, % at 7.35 µM | H-Glu-NHMec fluorogenic cleavage;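 active means inhibition above the campaign mean inhibition over all tested compounds plus 3 SD, cut at about 28% in these data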
core dimer inh: inhibitors of HCV core protein dimerization, primary screen, biochemical, TR-FRET, high-throughput | TR-FRET GST/Flag-core106 dimerization, 1536-well | inhibition, % at 5 µM | hit rate 0.33% among 300,000 | AID 1899, 2009;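 active means inhibition above the mean of all tested compounds plus 3 SD, set per screening campaign, cut at about 45% in these data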
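assay system = GST-tagged and Flag-tagged HCV core protein residues 1-106 | controls = unlabelled core106 and no-GST-core106 wells | incubation = compound-protein-antibody incubation 4 h at 22.5 °C | probe or stimulus = Eu donor and XL665 acceptor anti-tag antibodies | read-out = % inhibition based on acceptor/donor emission ratio | signal = TR-FRET 671 and 617 nm emission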
ZTA DNA inh: counter-screen for EBNA-1 inhibitors: inhibitors of Epstein-Barr virus ZTA. P03206. ZTA-DNA binding, fluorescence polarization. inhibition, % at 11 µM. hit rate 0.15% among 320,000. AID 2234; in the data active means inhibition above about 33%
Target sequence (P03206 whole entry, looked up): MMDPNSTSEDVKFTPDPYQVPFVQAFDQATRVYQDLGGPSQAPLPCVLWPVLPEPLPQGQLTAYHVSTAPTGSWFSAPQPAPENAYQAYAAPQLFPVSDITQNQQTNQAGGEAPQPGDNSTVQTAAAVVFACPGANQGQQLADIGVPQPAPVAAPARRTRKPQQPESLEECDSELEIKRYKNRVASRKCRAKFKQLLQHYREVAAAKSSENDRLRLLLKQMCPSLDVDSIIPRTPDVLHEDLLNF
NS3 helicase cf: HCV NS3 helicase inhibitors, retest, confirmation, biochemical, Cy5 molecular beacon fluorescence, triplicate; inhibition, % at 10.9 µM; hit rate 31% among 1,600; shares compounds with NS3 helicase inh; NS3 helicase DNA unwinding; AID 1943, 2009;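 active means inhibition above the mean of all tested compounds plus 3 SD, cutoff set per campaign, cut at about 36% in these data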
FID counter trip: compounds displacing fluorescent DNA intercalator, artefact control for HCV NS3 helicase inhibitor project, biochemical, FID fluorescence, triplicate | shares compounds with NS3 helicase inh | DNA fluorescent intercalator displacement | inhibition, % at 7.9 µM | hit rate 4% among 1,600; in the data active means inhibition above about 37%;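 further: higher means more displacement of ethidium bromide from the DNA hairpin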
DNA FID DR: compounds displacing fluorescent intercalator from DNA, dose response, counter-screen for HCV NS3 helicase inhibitor project, biochemical, fluorescence | shares compounds with NS3 helicase inh | fluorescent intercalator displacement from DNA | IC50, µM | 120 tested, under 10 active | AID 2172, 2009; call rule not given here
Each line names hits and unclear results; the compound was inactive in the other large screens (follow-up assays come after a bar, where shown).

COc1ccccc1NC(=O)c1cc2cc(Br)ccc2cc1O	none | NS3 helicase cf 87.3 | FID counter trip inactive | DNA FID DR inactive
C(=C\c1ccco1)/c1ccc2ccccc2n1	NS3 helicase inh 42.0, core dimer inh 53.2 | NS3 helicase cf inactive | FID counter trip inactive
Cc1[nH]c2ccccc2c1N=Nc1ccccc1C(=O)O	NS3 helicase inh 44.0 | NS3 helicase cf inactive | FID counter trip inactive
Cc1ccc(NC(=S)Nc2cccc(-c3n[nH]c(=S)o3)c2)cc1	ALR H2O2 inh 88.9, NS3 helicase inh 39.5 | NS3 helicase cf inactive | FID counter trip inactive
O=c1c2ccccc2nc(SCc2ccccc2)n1Cc1ccco1	none
COc1ccc(-n2c(=O)[nH]c3cc(C(=O)NCCc4ccccc4)ccc3c2=O)cc1OC	none
COc1cccc(NC(=O)C2CCN(S(=O)(=O)c3ccc4c(c3)C(C)(C)C(=O)N4C)CC2)c1	none
O=C(N/N=C1/CC2CCC1C2)c1cc2ccccc2cc1O (centres undefined)	NS3 helicase inh 49.1 | NS3 helicase cf inactive | FID counter trip inactive
OC(COC(c1ccc(F)cc1)c1ccc(F)cc1)CN1CCCC(C(F)(F)F)C1 (centres undefined)	none
COc1cc(OC)cc(N(C(=O)c2snc(C(N)=O)c2N)C(C(=O)NCC2CCCO2)c2ccc(C)o2)c1 (centres undefined)	none
O=C1/C(=C\c2ccc(O)c(O)c2)SC(=S)N1Cc1ccccc1	NS3 helicase inh 69.0, M18AAP inhibitor 47.6 (no result: EBNA-1 inh, core dimer inh, ZTA DNA inh) | NS3 helicase cf 59.4 | FID counter trip 51.5
O=C(N/N=C(\CC(=O)c1cccs1)C(F)(F)F)c1cccnc1	none
O=C1CC(=O)c2c1cccc2[N+](=O)[O-]	NS3 helicase inh 36.7, M18AAP inhibitor 33.9 (no result: ALR H2O2 inh, EBNA-1 inh, core dimer inh, ZTA DNA inh) | NS3 helicase cf 90.3 | FID counter trip inactive
COc1ccc(CCn2c(O)cc3nn(-c4nc5ccccc5s4)c(=O)c-3c2C)cc1	NS3 helicase inh 46.2, core dimer inh 60.0 | NS3 helicase cf 77.7 | FID counter trip inactive
O=C1CCCCCN1Cc1nnc(SCc2nc3ccccc3s2)n1-c1ccccn1	none (no result: ALR H2O2 inh)
O=[N+]([O-])c1cc2oc3c(c2c(C=NCc2ccccc2)c1O)CCCC3	NS3 helicase inh 51.1 | NS3 helicase cf 74.6 | FID counter trip 69.2
Cc1cc(=O)oc2cc(OCC(=O)NC(Cc3c[nH]c4ccc(O)cc34)C(=O)O)c(Cl)cc12 (centres undefined)	NS3 helicase inh 40.3 | NS3 helicase cf inactive | FID counter trip inactive
N#Cc1ccc(COC(=O)CCc2c[nH]c3ccccc23)cc1	none
CC(O)[C@@]1(O)CC[C@H]2[C@@H]3CC[C@H]4C[C@@H](O)CC[C@]4(C)C3=CC[C@@]21C (some centres undefined)	none (no result: NS3 helicase inh, M18AAP inhibitor)
CCOC(=O)CC(=O)CSc1ccc2nnc(-c3ccc(F)cc3)n2n1	NS3 helicase inh 38.4 | NS3 helicase cf inactive | FID counter trip inactive
COc1ccc(/C=C2\CCCC(C(=O)C(F)(F)F)=C2O)cc1	none
CCOc1ccc(/C(O)=C2/C(=O)C(=O)N(c3nc(C)c(C)s3)C2c2ccco2)cc1 (centres undefined)	NS3 helicase inh 50.9 | NS3 helicase cf 54.7 | FID counter trip inactive | DNA FID DR inactive
CCN(C(=S)NCCOC)c1cccc2ccccc12	NS3 helicase inh 43.9 (no result: ALR H2O2 inh) | NS3 helicase cf inactive | FID counter trip inactive
O=C(O)C1CCN(S(=O)(=O)c2ccc(N3CCC(O)CC3)c([N+](=O)[O-])c2)CC1	none
CCOC(=O)C1C(=O)NC(c2ccccc2)=NC1c1ccc(O)c(OC)c1 (centres undefined)	NS3 helicase inh 56.2 | NS3 helicase cf inactive | FID counter trip inactive
O=C(CN(CCc1ccccc1)Cc1ccccc1)Oc1ccccc1P(=O)(O)O	none
O=[N+]([O-])c1cccnc1SCc1ccccc1	none
COc1ccc(C2Nc3ccccc3NC3=C2C(=O)CC(C)(C)C3)cc1 (centres undefined)	none
COc1ccc(Oc2nc(-c3ccccn3)ncc2OC)cc1	none
COCCN=c1scc(-c2ccccc2)n1/N=C/c1c[nH]c2ccccc12	none
Cc1nc([N+](=O)[O-])cn1CC(O)c1ccc(-c2ccccc2)cc1 (centres undefined)	NS3 helicase inh 44.6 (no result: ALR H2O2 inh) | NS3 helicase cf inactive | FID counter trip inactive
Cc1ccc2cc(C3CC(c4ccco4)=NN3C(=O)CCCC(=O)O)c(Cl)nc2c1 (centres undefined)	NS3 helicase inh 51.0 | NS3 helicase cf inactive | FID counter trip inactive
Cc1ccc(NC(=O)C2C3C=CC4(O3)C2C(=O)N(CCCN2CCCCC2)C4C(=O)NC2CCCCC2)cc1C (centres undefined)	none
O=C(O)CCC(=O)N1N=C(c2c(-c3ccccc3)c3cc(Cl)ccc3[nH]c2=O)CC1c1cccs1 (centres undefined)	NS3 helicase inh 37 | NS3 helicase cf 90 | FID counter trip inactive
Clc1ccccc1Cn1c(/C=C/c2ccco2)nc2ccccc21	NS3 helicase inh 51.5 (no result: ALR H2O2 inh) | NS3 helicase cf inactive | FID counter trip inactive
CN=c1scc(-c2ccc([N+](=O)[O-])cc2)n1/N=C/c1ccco1	none
COc1ccc(C(=O)CC(=O)C(=O)Nc2ccc([N+](=O)[O-])cc2C)cc1	NS3 helicase inh 36.6 | NS3 helicase cf inactive | FID counter trip inactive
O=C(NCCO)Nc1ccc2nc(-c3ccco3)c(-c3ccco3)nc2c1	NS3 helicase inh 56.9, M18AAP inhibitor 36.6, core dimer inh 75.8, ZTA DNA inh 41.7 | NS3 helicase cf 67.1 | FID counter trip 37.5
O=C(NCC1CCCCC1)c1cc2ccccc2cc1O	none
COC(=O)Nc1c(-c2ccccc2)nc2ccc(Cl)cn12	none
COc1ccc(CCNc2oc(-c3ccco3)nc2C#N)cc1	none
CCc1nnc(NS(=O)(=O)c2ccc(NC(=S)NC(=O)c3ccccc3)cc2)s1	ALR H2O2 inh 95.7, NS3 helicase inh 45.5 | NS3 helicase cf 65.5 | FID counter trip inactive
Oc1c(Cl)cc(CN2CCCCC2)c2cccnc12	NS3 helicase inh 36.6 | NS3 helicase cf inactive | FID counter trip inactive
O=C(Nc1ccccc1Cl)OC1CCCCC1	none
